According to ChEMBL document CHEMBL4834474, “Terphenyl-Based Small-Molecule Inhibitors of Programmed Cell Death-1/Programmed Death-Ligand 1 Protein-Protein Interaction” (J Med Chem, 2021):
Calls of active or inactive are those of the source. The calls are words filed in the database; no cut-off is given here.

Experiments:
Jurkat = experiment: Cytotoxicity against human Jurkat effector cells at 10 uM after 48 hrs; assay type: cell-based
Procedure, shortened: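 Jurkat-ECs (PD-1, NFAT-RE luciferase) exposed to increasing compound concentrations, DMSO constant at 0.1%. After 48 h, tetrazolium redox dye added for a further 2 h at 37 °C, 5% CO2. Absorbance at 590 nm, 750 nm reference. Survival relative to DMSO controls; mean ± SD of three independent experiments; EC50 from dose–response curve.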

[1] = target: Programmed cell death 1 ligand 1 (Homo sapiens) (UniProt Q9NZQ7); experiment: Binding affinity to human PD-L1 assessed as induction of protein dimerization by 1H NMR method
Sequence of Programmed cell death 1 ligand 1 (Homo sapiens) (Q9NZQ7 whole entry): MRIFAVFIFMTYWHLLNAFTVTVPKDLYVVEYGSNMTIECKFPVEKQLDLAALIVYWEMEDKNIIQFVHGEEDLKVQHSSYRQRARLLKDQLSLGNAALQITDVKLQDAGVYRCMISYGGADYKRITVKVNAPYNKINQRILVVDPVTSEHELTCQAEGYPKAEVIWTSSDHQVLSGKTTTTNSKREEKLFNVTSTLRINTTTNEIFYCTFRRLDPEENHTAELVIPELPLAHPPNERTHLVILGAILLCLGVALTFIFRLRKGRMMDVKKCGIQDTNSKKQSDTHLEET

[2] = target: T1, Programmed cell death protein 1/Programmed cell death 1 ligand 1 (Homo sapiens) (UniProt Q15116+Q9NZQ7); experiment: Inhibition of PD-1/PD-L1 interaction in human Jurkat cells cocultured with CHO cells expressing TCRAct assessed as activation of effector Jurkat cells incubated for 6 hrs by luciferase reporter gene based immune checkpoint blockade cell-based assay
Procedure, shortened: (§1)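 CHO/TCRAct/PD-L1, CHO/TCRAct or CHO-K1 cells seeded at 10,000/well. Next day overlaid with Jurkat-ECs (20,000/well) plus compound dilutions, DMSO held at 0.1%. Incubated 6 h at 37 °C, 5% CO2; luciferase reagent added for 20 min at room temperature; luminescence read. Fold induction over DMSO-treated cells; mean ± SD, 3–5 experiments; EC50 by Hill fit.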

[3] = target: T1, Programmed cell death protein 1/Programmed cell death 1 ligand 1 (Homo sapiens); experiment: Inhibition of PD-1/PD-L1 interaction in human Jurkat cells cocultured with CHO cells expressing PD-Ll/TCRAct assessed as activation of effector Jurkat cells at 0.01 to 100 uM incubated for 6 hrs by luciferase reporter gene based immune checkpoint blockade cell-based assay; conditions: dose 0.01-100 µM; procedure, shortened: as §1
[4] = target: T1, Programmed cell death protein 1/Programmed cell death 1 ligand 1 (Homo sapiens); experiment: Inhibition of PD-1/PD-L1 interaction in human PBMCs cocultured with in CHO cells expressing PD-L1/TCRAct assessed as increase in HLA-DR expression on CD8+ T cells at 0.1 to 2.5 uM incubated for 48 hrs by flow cytometry; assay type: cell-based; conditions: PBMC, dose 0.1-2.5 µM
Procedure, shortened: (§2)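 PBMCs isolated by density gradient from healthy donor blood (citrate dextrose anticoagulant). 3 × 10^5 cells added to preseeded CHO/TCRAct/PD-L1 cells with compound at 0.1, 0.5 or 2.5 μM, 0.1% DMSO as control. Cocultured 48 h at 37 °C, 5% CO2. Detached cells stained 20 min at RT for CD4, CD8, CD69, CD25, HLA-DR, PD-1; flow cytometry. Four donors; one-way ANOVA with Fisher post hoc.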

[5] = target: T1, Programmed cell death protein 1/Programmed cell death 1 ligand 1 (Homo sapiens); experiment: Inhibition of PD-1/PD-L1 interaction in human PBMCs cocultured with CHO cells expressing PD-L1/TCRAct assessed as increase in IL-6 expression at 0.1 to 2.5 uM incubated for 48 hrs by TCA; assay type: cell-based; conditions: PBMC, dose 0.1-2.5 µM
Procedure, shortened: (§3)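 Culture supernatants taken from 48 h cocultures of PBMCs with CHO/TCRAct/PD-L1 cells (compound 0.1, 0.5, 2.5 μM). IL-2, IL-6, IL-10, IFN-γ, TNFα quantified by cytometric bead array against standard curves. Per donor, normalized to untreated PBMC plus CHO/TCRAct coculture. Mean ± SEM of four donors; one-way ANOVA, Fisher post hoc.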

[6] = target: T1, Programmed cell death protein 1/Programmed cell death 1 ligand 1 (Homo sapiens); experiment: Inhibition of PD-1/PD-L1 interaction in human PBMCs cocultured with CHO cells expressing PD-L1/TCRAct assessed as increase in CD25 expression on CD4+ T cells at 0.1 to 2.5 uM incubated for 48 hrs by flow cytometry; assay type: cell-based; conditions: PBMC, dose 0.1-2.5 µM; procedure, shortened: as §2
[7] = target: T1, Programmed cell death protein 1/Programmed cell death 1 ligand 1 (Homo sapiens); experiment: Inhibition of PD-1/PD-L1 interaction in human PBMCs cocultured with CHO cells expressing PD-L1/TCRAct assessed as increase in PD-1 receptor expression on CD4+ T cells at 0.1 to 2.5 uM incubated for 48 hrs by flow cytometry; assay type: cell-based; conditions: PBMC, dose 0.1-2.5 µM; procedure, shortened: as §2
[8] = target: T1, Programmed cell death protein 1/Programmed cell death 1 ligand 1 (Homo sapiens); experiment: Inhibition of PD-1/PD-L1 interaction in human PBMCs cocultured with CHO cells expressing PD-L1/TCRAct assessed as increase in PD-1 receptor expression on CD8+ T cells at 0.1 to 2.5 uM incubated for 48 hrs by flow cytometry; assay type: cell-based; conditions: PBMC, dose 0.1-2.5 µM; procedure, shortened: as §2
[9] = target: T1, Programmed cell death protein 1/Programmed cell death 1 ligand 1 (Homo sapiens); experiment: Inhibition of PD-1/PD-L1 interaction in human PBMCs cocultured with CHO cells expressing PD-L1/TCRAct assessed as increase in IL-2 expression at 0.1 to 2.5 uM incubated for 48 hrs by TCA; assay type: cell-based; conditions: PBMC, dose 0.1-2.5 µM; procedure, shortened: as §3
[10] = target: T1, Programmed cell death protein 1/Programmed cell death 1 ligand 1 (Homo sapiens); experiment: Inhibition of PD-1/PD-L1 interaction in human PBMCs cocultured with CHO cells expressing PD-L1/TCRAct assessed as increase in IL-10 expression at 0.1 to 2.5 uM incubated for 48 hrs by TCA; assay type: cell-based; conditions: PBMC, dose 0.1-2.5 µM; procedure, shortened: as §3
[11] = target: T1, Programmed cell death protein 1/Programmed cell death 1 ligand 1 (Homo sapiens); experiment: Inhibition of PD-1/PD-L1 interaction in human PBMCs cocultured with CHO cells expressing PD-L1/TCRAct assessed as increase in HLA-DR expression on CD4+ T cells at 0.1 to 2.5 uM incubated for 48 hrs by flow cytometry; assay type: cell-based; conditions: PBMC, dose 0.1-2.5 µM; procedure, shortened: as §2
[12] = target: T1, Programmed cell death protein 1/Programmed cell death 1 ligand 1 (Homo sapiens); experiment: Inhibition of PD-1/PD-L1 interaction in human PBMCs cocultured with CHO cells expressing PD-L1/TCRAct assessed as increase in INFgamma expression at 0.1 to 2.5 uM incubated for 48 hrs by TCA; assay type: cell-based; conditions: PBMC, dose 0.1-2.5 µM; procedure, shortened: as §3
[13] = target: Programmed cell death 1 ligand 1 (Mus musculus) (UniProt Q9EP73); experiment: Binding affinity to mouse PD-L1 assessed as induction of protein dimerization by 1H NMR method
Sequence of Programmed cell death 1 ligand 1 (Mus musculus) (Q9EP73 whole entry): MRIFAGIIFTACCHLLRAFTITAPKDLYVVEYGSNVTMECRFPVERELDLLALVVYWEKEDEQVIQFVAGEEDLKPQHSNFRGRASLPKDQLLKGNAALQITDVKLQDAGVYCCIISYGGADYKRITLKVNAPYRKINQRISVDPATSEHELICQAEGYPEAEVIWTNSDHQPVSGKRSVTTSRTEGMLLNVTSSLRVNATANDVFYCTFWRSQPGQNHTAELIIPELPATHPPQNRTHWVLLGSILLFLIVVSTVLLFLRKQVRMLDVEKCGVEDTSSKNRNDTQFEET

[14] = target: T1, Programmed cell death protein 1/Programmed cell death 1 ligand 1 (Homo sapiens); experiment: Inhibition of PD-1/PD-L1 interaction in human PBMCs cocultured with CHO cells expressing PD-L1/TCRAct assessed as increase in TNFalpha expression at 0.1 to 2.5 uM incubated for 48 hrs by TCA; assay type: cell-based; conditions: PBMC, dose 0.1-2.5 µM; procedure, shortened: as §3
[15] = target: T1, Programmed cell death protein 1/Programmed cell death 1 ligand 1 (Homo sapiens); experiment: Inhibition of PD-1/PD-L1 interaction in human PBMCs cocultured with CHO cells expressing PD-L1/TCRAct assessed as increase in CD25 expression on CD8+ T cells at 0.1 to 2.5 uM incubated for 48 hrs by flow cytometry; assay type: cell-based; conditions: PBMC, dose 0.1-2.5 µM; procedure, shortened: as §2

Structure (SMILES)	Activity (Jurkat)	Activity [1]	inhibition [2]	inhibition [3]	other results
COc1cc(-c2cccc(-c3ccc4c(c3)OCCO4)c2Cl)ccc1CNCCNC(C)=O	Non-Toxic	Active	inactive	Active	
COc1cc(-c2cccc(-c3ccc4c(c3)OCCO4)c2Cl)ccc1CNC(CO)(CO)CO	Non-Toxic	Active	inactive	Active	inhibition [4]: Active; inhibition [5]: Active; inhibition [6]: Active; inhibition [7]: Active; inhibition [8]: Active; inhibition [9]: Active; inhibition [10]: Active; inhibition [11]: Active; inhibition [12]: Active; Activity [13]: inactive; inhibition [14]: Active; inhibition [15]: Active
COc1cc(-c2cccc(-c3ccc4c(c3)OCCO4)c2Cl)ccc1CNCCNC(N)=O	Non-Toxic		inactive	Active	inhibition [4]: inactive; inhibition [6]: inactive; inhibition [7]: Active; inhibition [8]: Active; inhibition [11]: inactive; inhibition [15]: inactive
COc1cc(-c2cccc(-c3ccc4c(c3)OCCO4)c2Cl)ccc1CNCCNS(C)(=O)=O	Non-Toxic		inactive	Active	
CC(=O)NCCNCc1ccc(-c2cccc(-c3ccc4c(c3)OCCO4)c2Cl)cc1OCC#N		Active			
COc1cc(-c2cccc(-c3ccc4c(c3)OCCO4)c2Cl)ccc1CNCCNC(=O)CN	Non-Toxic		inactive	Active	
COc1cc(-c2cccc(-c3ccc4c(c3)OCCO4)c2Cl)ccc1CNC(CO)CO	Non-Toxic		inactive	Active	
